Assay results gathered from unrelated publications.
Compare with care: the assays were run in different laboratories.
Cell line: Vero
Observed: cell growth or viability

| SMILES | method | time | IC50 |
| --- | --- | --- | --- |
| CN(C)c1ccc(-c2nc3ccccn3c2N)cc1 | MTT | 48 h | 70 µM |
| Oc1ncnc2cc(Nc3nc(-c4ccc(F)cc4)cs3)ccc12 | MTT | – | > 50 µM |
| Nc1nc(N)c(CNCCc2ccccc2Cl)c(C2CCCCC2)n1 | SRB | – | 21 µM |
| CN(C)c1ccc(-c2nc3cnccn3c2N)cc1 | MTT | 48 h | 91 µM |
| Cc1ccc(C)n1-c1ccc(-c2nnc(-c3ccc(Br)cc3)[nH]2)cc1 | MTT | 72 h | 231 µM |
| COc1cccc2c1C(=O)c1c(O)c3c(c(O)c1C2=O)C[C@@](O)(C(=O)CO)C[C@@H]3O[C@H]1C[C@H](N)[C@H](O)[C@H](C)O1 | MTT | 48 h | 14 µM |
| Nc1nc(N)c(CNCCc2ccccc2F)c(C2CCCCC2)n1 | SRB | – | 22 µM |
| Cc1ccc(C)n1-c1ccc(-c2nnc(-c3ccccc3Cl)[nH]2)cc1 | MTT | 72 h | 222 µM |
| Cc1ccc(-c2csc(Nc3ccc4c(O)ncnc4c3)n2)cc1 | MTT | – | > 50 µM |
| COc1cc(OC)cc(-c2ccc(C(=O)NCc3c4c(c(C)[nH]c3=O)CCCC4)cc2)c1 | MTT | 72 h | > 50 mg/L |
| Oc1ncnc2cc(Nc3nc(-c4ccc(Cl)cc4)cs3)ccc12 | MTT | – | > 50 µM |
| NC1=C(Cl)C(=O)c2c(C(O)CO)c[nH]c2C1=O (stereo not drawn) | MTT | 72 h | > 19.5 µM |
| COc1ccc(CCNCc2c(N)nc(N)nc2-c2ccccc2)cc1 | SRB | – | > 100 µM |
| Cc1cc(=O)[nH]n1C(=O)c1ccc(-n2c(C)ccc2C)cc1 | MTT | 72 h | 202 µM |
| Nc1c(-c2ccc([N+](=O)[O-])cc2)nc2ccccn12 | MTT | 48 h | 74 µM |
| N#Cc1nn(-c2ccc(N=Nc3ccccc3)cc2)c(=N)n(S(=O)(=O)c2ccc(N)cc2)c1=O | – | – | 55.2 µM |
| CC(C)(C)Nc1c(-c2ccccc2[N+](=O)[O-])nc2ccccn12 | MTT | 48 h | 78 µM |
| O=[N+]([O-])c1ccc(/C(O)=C/C(=S)S)cc1 | MTT | 48 h | 255 mg/L |
| Nc1ccccc1-c1nc2cnccn2c1NC1CCCCC1 | MTT | 48 h | 75 µM |
| COc1cccc2c1C(=O)c1c(O)c3c(c(O)c1C2=O)C[C@@](O)(C(=O)CO)C[C@@H]3O[C@H]1C[C@H](N)[C@H](O)[C@H](C)O1 | SRB | – | 0.68 µM |
| Nc1nc(N)c(CNCCc2cccc(F)c2)c(C2CCCCC2)n1 | SRB | – | 25 µM |
| CC(C)(C)Nc1c(-c2ccccc2N)nc2cnccn12 | MTT | 48 h | 85 µM |
| Nc1nc(N)c(CNCCc2ccc(Cl)cc2)c(C2CCCCC2)n1 | SRB | – | 23 µM |
| COc1ccc(-c2csc(Nc3ccc4c(O)ncnc4c3)n2)cc1 | MTT | – | > 50 µM |
